Common to all, as to assay type: cell-based
Data set [1] deals with Toll-like receptor 4 (Homo sapiens) (UniProt O00206). Put plainly: Activation of human TLR4 transfected in HEK293 cells after 18 hrs by SEAP assay relative to N-cyclohexyl-2-(4-oxo-3-phenyl-4,5-dihydro-3H-pyrimido[5,4-b]indol-2-ylthio)acetamide. Details: concentration or dose not given beside the values. The procedure, abridged: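 Human TLR4 HEK-Blue cells (2.5 × 10^4/well) given compound at 10 μM for 18 h, 0.5% DMSO vehicle; SEAP in supernatant read at 630 nm, normalized to reference hit set at 100. LPS 10 ng/mL positive control.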
Sequence of Toll-like receptor 4 (Homo sapiens) (O00206 whole entry): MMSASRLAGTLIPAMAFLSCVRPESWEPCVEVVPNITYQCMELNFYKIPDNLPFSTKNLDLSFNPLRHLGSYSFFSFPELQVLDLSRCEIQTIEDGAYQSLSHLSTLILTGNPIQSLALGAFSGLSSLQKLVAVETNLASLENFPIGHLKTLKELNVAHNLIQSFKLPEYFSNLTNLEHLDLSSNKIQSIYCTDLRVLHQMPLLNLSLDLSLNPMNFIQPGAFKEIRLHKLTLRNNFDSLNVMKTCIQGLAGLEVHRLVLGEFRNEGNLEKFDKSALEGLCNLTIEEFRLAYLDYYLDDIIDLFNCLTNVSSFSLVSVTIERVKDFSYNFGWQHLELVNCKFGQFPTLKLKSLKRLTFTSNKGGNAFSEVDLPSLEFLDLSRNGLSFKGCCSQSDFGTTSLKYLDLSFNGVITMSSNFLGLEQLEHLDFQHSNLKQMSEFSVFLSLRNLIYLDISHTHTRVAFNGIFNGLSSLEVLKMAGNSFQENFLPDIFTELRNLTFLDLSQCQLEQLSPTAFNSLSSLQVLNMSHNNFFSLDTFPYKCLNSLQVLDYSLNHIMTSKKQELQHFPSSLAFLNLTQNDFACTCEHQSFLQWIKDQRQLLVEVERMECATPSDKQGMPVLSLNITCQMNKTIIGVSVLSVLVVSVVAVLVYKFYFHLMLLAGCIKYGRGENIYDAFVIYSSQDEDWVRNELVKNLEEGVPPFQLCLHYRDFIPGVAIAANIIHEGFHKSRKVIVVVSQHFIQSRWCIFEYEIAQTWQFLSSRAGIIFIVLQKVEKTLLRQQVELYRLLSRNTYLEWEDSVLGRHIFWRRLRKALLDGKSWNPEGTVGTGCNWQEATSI

The nature of data set [2]: Cytotoxicity against mouse BMDC cells up to 10 uM after overnight incubation by MTT assay. The procedure, abridged:
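BMDC (10^5/well) incubated 18 h with graded concentrations alongside 0.5% DMSO vehicle and MPLA 1 μg/mL; cells lysed after overnight MTT incubation, absorbance 570 nm minus 650 nm reference. Triplicates, mean ± SEM, two independent experiments.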

Data set [3] addresses T1, Toll-like receptor 4 (Mus musculus) (UniProt Q9QUK6).
T1 sequence (whole entry): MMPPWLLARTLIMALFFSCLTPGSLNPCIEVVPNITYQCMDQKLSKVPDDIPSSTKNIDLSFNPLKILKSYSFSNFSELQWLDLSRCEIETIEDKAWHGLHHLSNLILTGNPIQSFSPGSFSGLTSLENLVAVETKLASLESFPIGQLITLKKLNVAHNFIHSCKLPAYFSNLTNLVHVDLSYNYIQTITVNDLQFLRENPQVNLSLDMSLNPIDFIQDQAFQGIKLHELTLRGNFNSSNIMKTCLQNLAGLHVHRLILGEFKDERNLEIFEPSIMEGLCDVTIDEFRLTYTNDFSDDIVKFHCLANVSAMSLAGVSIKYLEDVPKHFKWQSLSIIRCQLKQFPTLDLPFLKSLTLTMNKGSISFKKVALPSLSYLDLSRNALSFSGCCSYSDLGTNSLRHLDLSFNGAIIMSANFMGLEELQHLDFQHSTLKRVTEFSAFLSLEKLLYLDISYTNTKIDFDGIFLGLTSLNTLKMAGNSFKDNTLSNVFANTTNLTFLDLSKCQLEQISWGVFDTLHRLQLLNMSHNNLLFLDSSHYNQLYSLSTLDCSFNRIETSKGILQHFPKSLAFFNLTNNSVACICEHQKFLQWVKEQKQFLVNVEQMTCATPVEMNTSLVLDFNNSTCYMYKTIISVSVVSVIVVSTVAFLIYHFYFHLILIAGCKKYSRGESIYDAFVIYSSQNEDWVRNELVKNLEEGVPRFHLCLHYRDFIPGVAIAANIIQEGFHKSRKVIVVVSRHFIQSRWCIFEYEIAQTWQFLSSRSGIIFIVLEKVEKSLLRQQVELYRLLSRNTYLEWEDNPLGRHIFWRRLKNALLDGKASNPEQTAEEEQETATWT
Put plainly: Activation of TLR4 in C57BL/6 mouse BMDC cells assessed as AUC of IL6 release after 18 hrs by ELISA relative to N-cyclohexyl-2-(4-oxo-3-phenyl-4,5-dihydro-3H-pyrimido[5,4-b]indol-2-ylthio)acetamide. The procedure, abridged: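 C57BL/6 bone marrow DC, 10^5 cells/well in RPMI-10% FCS, 18 h at 37 °C with titrated doses 312 nM–10 μM; supernatant IL-6 by ELISA. Each curve converted to percent activity (background subtracted, plate-adjusted), AUC by trapezoid method, normalized to reference hit set at 100 per experiment. LPS 10 ng/mL positive control; 0.5% DMSO vehicle.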
For orientation: ELISA stands for enzyme-linked immunosorbent assay.

The target in data set [4] is T1, Toll-like receptor 4 (Mus musculus). Put plainly: Activation of TLR4 in C57BL/6 mouse BMDC cells assessed as AUC of IP10 release at 5 uM after 18 hrs by ELISA relative to N-cyclohexyl-2-(4-oxo-3-phenyl-4,5-dihydro-3H-pyrimido[5,4-b]indol-2-ylthio)acetamide.
Data set [5] has as its target Toll-like receptor 4 (Homo sapiens) (UniProt O00206). Put plainly: Activation of TLR4 in human PBMC cells assessed as AUC of IL8 release at 10 uM after 18 hrs by ELISA relative to N-cyclohexyl-2-(4-oxo-3-phenyl-4,5-dihydro-3H-pyrimido[5,4-b]indol-2-ylthio)acetamide. The procedure, abridged:
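Human PBMC from buffy coats, 1 × 10^6/mL in complete RPMI, 18 h at 37 °C, 5% CO2 with compound at 10 μM; IL-8 in supernatant by ELISA, normalized to reference hit set at 100. LPS 10 ng/mL positive control.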

In data set [6] the target is T1, Toll-like receptor 4 (Mus musculus). Put plainly: Activation of mouse TLR4 transfected in HEK293 cells after 18 hrs by SEAP assay relative to N-cyclohexyl-2-(4-oxo-3-phenyl-4,5-dihydro-3H-pyrimido[5,4-b]indol-2-ylthio)acetamide. The procedure, abridged:
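Mouse TLR4 HEK-Blue cells (2.5 × 10^4/well) given titrated doses 312 nM–10 μM for 18 h, 0.5% DMSO vehicle; SEAP at 630 nm. Percent-activity curves, AUC by trapezoid method, normalized to reference hit set at 100. LPS 10 ng/mL control.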

Each structure is given as a SMILES string.

On to `Cn1c2ccccc2c2nc(SCC(=O)NC3CCCCC3)n(-c3ccccc3)c(=O)c21`, for which the Activity in data set [1] was 92%; in data set [2], “Non-toxic”; in data set [3] it was 101%; in data set [4], 99%; in data set [5], 79%; in data set [6], 100%.

For `N#CCn1c2ccccc2c2nc(SCC(=O)NC3CCCCC3)n(-c3ccccc3)c(=O)c21`, the Activity was 19% in data set [1]; “Non-toxic” in data set [2]; 98% in data set [3]; 64% in data set [4]; 30% in data set [5]; 55% in data set [6].

Take `CCCn1c2ccccc2c2nc(SCC(=O)NC3CCCCC3)n(-c3ccccc3)c(=O)c21`: the Activity result in data set [2] is given as “Non-toxic”.

`CCCCCCCC/C=C\CCCCCCCC(=O)OC[C@H](COP(=O)(O)OCCNC(=O)CSc1nc2c([nH]c3ccccc32)c(=O)n1-c1ccccc1)OC(=O)CCCCCCC/C=C\CCCCCCCC`: the Activity in data set [1], in data set [3], in data set [4], in data set [5] and in data set [6] was less than 1% throughout.

Take `O=C(CSc1nc2c3ccccc3nc-2c(O)n1-c1ccccc1)NCC1CCCO1` (stereo not drawn): the Activity in data set [1] was 13%; in data set [3], less than 23%; in data set [4] it was 54%; in data set [5], 8%; in data set [6], 21%.

For the compound `O=C(CSc1nc2c([nH]c3ccccc32)c(=O)n1-c1ccccc1)Nc1ccccc1F`, the Activity is 71% in data set [1]; 36% in data set [3]; 54% in data set [4]; 61% in data set [5]; 43% in data set [6].

For `O=C(CSc1nc2c([nH]c3ccccc32)c(=O)n1-c1ccc(F)cc1)NC1CCCCC1`, the Activity in data set [1] is 51%; in data set [3], 48%; in data set [4] it was 72%; in data set [5] it was 5%; in data set [6], 41%.

Consider `CC(C)(C)NC(=O)CSc1nc2c([nH]c3ccccc32)c(=O)n1-c1ccccc1`, for which the Activity in data set [1] is 6%; in data set [3], less than 1%; in data set [4], less than 1%; in data set [5], 5%; in data set [6], less than 1%.

Regarding `CC(C)CNC(=O)CSc1nc2c([nH]c3ccccc32)c(=O)n1-c1ccccc1`, the Activity in data set [1] was determined as 21%; in data set [3] it was 44%; in data set [4] it was 53%; in data set [5], 11%; in data set [6] it was 24%.

As for `CC(C)(C)CCNC(=O)CSc1nc2c([nH]c3ccccc32)c(=O)n1-c1ccccc1`, the Activity in data set [1] was 72%; in data set [3] it was 99%; in data set [4] it was 85%; in data set [5], 95%; in data set [6] it was 126%.

Consider `O=C(CSc1nc2c([nH]c3ccccc32)c(=O)n1-c1ccccc1)NCc1ccco1`, for which the Activity in data set [1] amounted to 27%; in data set [3], 18%; in data set [4], 26%; in data set [5], 15%; in data set [6] it was 5%.

For the compound `CCCCCCNC(=O)CSc1nc2c([nH]c3ccccc32)c(=O)n1-c1ccccc1`, the Activity was 8% in data set [1]; less than 1% in data set [3]; less than 1% in data set [4]; 7% in data set [5]; 4% in data set [6].

Take `O=C(CSc1nc2c([nH]c3ccccc32)c(=O)n1-c1ccccc1)Nc1ccc2ccccc2c1`: the Activity in data set [1] is 21%; in data set [3] it was less than 1%; in data set [4] it was less than 1%; in data set [5] it was less than 1%; in data set [6], 2%.

On to `O=C(CSc1nc2c([nH]c3ccccc32)c(=O)n1C1CCCCC1)NC1CCCCC1`, for which the Activity in data set [1] came to 40%; in data set [3] it was 71%; in data set [4], 61%; in data set [5] it was 27%; in data set [6], 56%.

With `NC(=O)Cn1c2ccccc2c2nc(SCC(=O)NC3CCCCC3)n(-c3ccccc3)c(=O)c21`, the Activity in data set [1] is 11%; in data set [3], 1%; in data set [4] it was 1%; in data set [5], 4%; in data set [6], 8%.

For the origin of these results see ChEMBL document CHEMBL2384907, “Identification of substituted pyrimido[5,4-b]indoles as selective Toll-like receptor 4 ligands” (J Med Chem, 2013).
